What was measured:
Assay type in all cases: functional
Conditions in all cases: read-out: GI
MOLT-4 = experiment: Antitumor activity against human MOLT-4 cells assessed as growth inhibition at 10 uM relative to control
Method in brief: (§1)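 After drug addition, plates were incubated 48 h at 37 °C under 5% CO2. Adherent cells were fixed with cold TCA (10% final, 60 min, 4 °C) and suspension cells with 16% final TCA. Staining used 0.4% SRB in 1% acetic acid, solubilized in 10 mM trizma, read at A515. Percent growth was calculated from time-zero, control and treated absorbances.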

NCI-H322M = experiment: Antitumor activity against human NCI-H322M cells assessed as growth inhibition at 10 uM relative to control; method in brief: as §1
OVCAR-8 = experiment: Antitumor activity against human OVCAR-8 cells assessed as growth inhibition at 10 uM relative to control; method in brief: as §1
LOX IMVI = experiment: Antitumor activity against human LOX IMVI cells assessed as growth inhibition at 10 uM relative to control; method in brief: as §1
T47D = experiment: Antitumor activity against human T47D cells assessed as growth inhibition at 10 uM relative to control
Method in brief: (§2)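 Drug exposure 48 h at 37 °C, 5% CO2. Adherent cells fixed with cold TCA (10% final), suspension cells with TCA (16% final). Stained with 0.4% SRB in 1% acetic acid, dissolved in 10 mM Tris, A515. Growth relative to time-zero and untreated control.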

KM12 = experiment: Antitumor activity against human KM12 cells assessed as growth inhibition at 10 uM relative to control; method in brief: as §1
SK-MEL-5 = experiment: Antitumor activity against human SK-MEL-5 cells assessed as growth inhibition at 10 uM relative to control; method in brief: as §2
HCC 2998 = experiment: Antitumor activity against human HCC 2998 cells assessed as growth inhibition at 10 uM relative to control; method in brief: as §1
Hs-578T = experiment: Antitumor activity against human Hs-578T cells assessed as growth inhibition at 10 uM relative to control; method in brief: as §1
HCT-116 = experiment: Antitumor activity against human HCT-116 cells assessed as growth inhibition at 10 uM relative to control; method in brief: as §1
IGROV-1 = experiment: Antitumor activity against human IGROV-1 cells assessed as growth inhibition at 10 uM relative to control; method in brief: as §1
ACHN = experiment: Antitumor activity against human ACHN cells assessed as growth inhibition at 10 uM relative to control; method in brief: as §1
786-0 = experiment: Antitumor activity against human 786-0 cells assessed as growth inhibition at 10 uM relative to control; method in brief: as §1
RPMI-8226 = experiment: Antitumor activity against human RPMI-8226 cells assessed as growth inhibition at 10 uM relative to control; method in brief: as §1
M14 = experiment: Antitumor activity against human M14 cells assessed as growth inhibition at 10 uM relative to control; method in brief: as §1
EKVX = experiment: Antitumor activity against human EKVX cells assessed as growth inhibition at 10 uM relative to control; method in brief: as §1
OVCAR-3 = experiment: Antitumor activity against human OVCAR-3 cells assessed as growth inhibition at 10 uM relative to control; method in brief: as §1
SW-620 = experiment: Antitumor activity against human SW-620 cells assessed as growth inhibition at 10 uM relative to control; method in brief: as §2
MDA-MB-231 = experiment: Antitumor activity against human MDA-MB-231 cells assessed as growth inhibition at 10 uM relative to control; method in brief: as §1
UO-31 = experiment: Antitumor activity against human UO-31 cells assessed as growth inhibition at 10 uM relative to control; method in brief: as §2
SF-268 = experiment: Antitumor activity against human SF-268 cells assessed as growth inhibition at 10 uM relative to control; method in brief: as §1
COLO 205 = experiment: Antitumor activity against human COLO 205 cells assessed as growth inhibition at 10 uM relative to control; method in brief: as §1
NCI/ADR-RES = experiment: Antitumor activity against human NCI-ADR-RES cells assessed as growth inhibition at 10 uM relative to control; method in brief: as §1
SK-MEL-28 = experiment: Antitumor activity against human SK-MEL-28 cells assessed as growth inhibition at 10 uM relative to control; method in brief: as §2
NCI-H226 = experiment: Antitumor activity against human NCI-H226 cells assessed as growth inhibition at 10 uM relative to control; method in brief: as §1
DU-145 = experiment: Antitumor activity against human DU-145 cells assessed as growth inhibition at 10 uM relative to control; method in brief: as §1
SF-539 = experiment: Antitumor activity against human SF-539 cells assessed as growth inhibition at 10 uM relative to control; method in brief: as §1
CCRF-CEM = experiment: Antitumor activity against human CCRF-CEM cells assessed as growth inhibition at 10 uM relative to control; method in brief: as §1
BT-549 = experiment: Antitumor activity against human BT-549 cells assessed as growth inhibition at 10 uM relative to control; method in brief: as §1
SF-295 = experiment: Antitumor activity against human SF-295 cells assessed as growth inhibition at 10 uM relative to control; method in brief: as §1
RXF 393 = experiment: Antitumor activity against human RXF 393 cells assessed as growth inhibition at 10 uM relative to control; method in brief: as §1
HOP-62 = experiment: Antitumor activity against human HOP-62 cells assessed as growth inhibition at 10 uM relative to control; method in brief: as §1
PC-3 = experiment: Antitumor activity against human PC-3 cells assessed as growth inhibition at 10 uM relative to control; method in brief: as §1
SNB-75 = experiment: Antitumor activity against human SNB-75 cells assessed as growth inhibition at 10 uM relative to control; method in brief: as §2
MDA-MB-468 = experiment: Antitumor activity against human MDA-MB-468 cells assessed as growth inhibition at 10 uM relative to control; method in brief: as §1
K562 = experiment: Antitumor activity against human K562 cells assessed as growth inhibition at 10 uM relative to control; method in brief: as §1
Malme-3M = experiment: Antitumor activity against human Malme-3M cells assessed as growth inhibition at 10 uM relative to control; method in brief: as §1
U-251 = experiment: Antitumor activity against human U-251 cells assessed as growth inhibition at 10 uM relative to control; method in brief: as §2
SR = experiment: Antitumor activity against human SR cells assessed as growth inhibition at 10 uM relative to control; method in brief: as §2
HL-60 = experiment: Antitumor activity against human HL-60 cells assessed as growth inhibition at 10 uM relative to control; method in brief: as §1
A498 = experiment: Antitumor activity against human A498 cells assessed as growth inhibition at 10 uM relative to control; method in brief: as §1
NCI-H522 = experiment: Antitumor activity against human NCI-H522 cells assessed as growth inhibition at 10 uM relative to control; method in brief: as §1
SNB-19 = experiment: Antitumor activity against human SNB-19 cells assessed as growth inhibition at 10 uM relative to control; method in brief: as §2
HOP-92 = experiment: Antitumor activity against human HOP-92 cells assessed as growth inhibition at 10 uM relative to control; method in brief: as §1
NCI-H23 = experiment: Antitumor activity against human NCI-H23 cells assessed as growth inhibition at 10 uM relative to control; method in brief: as §1
MDA-MB-435 = experiment: Antitumor activity against human MDA-MB-435 cells assessed as growth inhibition at 10 uM relative to control; method in brief: as §1

## N#Cc1c(-c2ccc(Cl)cc2)nc(N/N=C/c2cccc(Br)c2)nc1N1CCOCC1
MOLT-4
  inhibition of growth at 10 µM: 63.9%
NCI-H322M
  inhibition of growth at 10 µM: < 1%
OVCAR-8
  inhibition of growth at 10 µM: < 1%
LOX IMVI
  inhibition of growth at 10 µM: 20.2%
T47D
  inhibition of growth at 10 µM: 32.5%
KM12
  inhibition of growth at 10 µM: 19%
SK-MEL-5
  inhibition of growth at 10 µM: 14.4%
HCC 2998
  inhibition of growth at 10 µM: < 1%
Hs-578T
  inhibition of growth at 10 µM: 17.9%
HCT-116
  inhibition of growth at 10 µM: 38.5%
IGROV-1
  inhibition of growth at 10 µM: 16.4%
ACHN
  inhibition of growth at 10 µM: 28.5%
786-0
  inhibition of growth at 10 µM: 38.2%
RPMI-8226
  inhibition of growth at 10 µM: 44%
M14
  inhibition of growth at 10 µM: 37.6%
EKVX
  inhibition of growth at 10 µM: 31.2%
OVCAR-3
  inhibition of growth at 10 µM: < 1%
SW-620
  inhibition of growth at 10 µM: 68.5%
MDA-MB-231
  inhibition of growth at 10 µM: < 1%
UO-31
  inhibition of growth at 10 µM: 48.8%
SF-268
  inhibition of growth at 10 µM: 10.8%
COLO 205
  inhibition of growth at 10 µM: 56%
NCI/ADR-RES
  inhibition of growth at 10 µM: < 1%
SK-MEL-28
  inhibition of growth at 10 µM: < 1%
NCI-H226
  inhibition of growth at 10 µM: 28.8%
DU-145
  inhibition of growth at 10 µM: 40.4%
SF-539
  inhibition of growth at 10 µM: 21.2%
CCRF-CEM
  inhibition of growth at 10 µM: 49.7%
BT-549
  inhibition of growth at 10 µM: < 1%
SF-295
  inhibition of growth at 10 µM: < 1%
RXF 393
  inhibition of growth at 10 µM: < 1%
HOP-62
  inhibition of growth at 10 µM: < 1%
PC-3
  inhibition of growth at 10 µM: 38.8%
SNB-75
  inhibition of growth at 10 µM: 23.2%
MDA-MB-468
  inhibition of growth at 10 µM: 23.3%
K562
  inhibition of growth at 10 µM: 87.4%
Malme-3M
  inhibition of growth at 10 µM: < 1%
U-251
  inhibition of growth at 10 µM: 38.4%
SR
  inhibition of growth at 10 µM: < 1%
HL-60
  inhibition of growth at 10 µM: 59.4%
A498
  inhibition of growth at 10 µM: < 1%
NCI-H522
  inhibition of growth at 10 µM: < 1%
SNB-19
  inhibition of growth at 10 µM: < 1%
HOP-92
  inhibition of growth at 10 µM: 28.8%
NCI-H23
  inhibition of growth at 10 µM: < 1%
MDA-MB-435
  inhibition of growth at 10 µM: < 1%

— ChEMBL document CHEMBL5376013, “Design, synthesis and biological evaluation of novel morpholinopyrimidine-5-carbonitrile derivatives as dual PI3K/mTOR inhibitors” (RSC Med Chem, 2024)
